# Results from ChEMBL document CHEMBL4020832, “Development of (6 R)-2-Nitro-6-[4-(trifluoromethoxy)phenoxy]-6,7-dihydro-5 H-imidazo[2,1- b][1,3]oxazine (DNDI-8219): A New Lead for Visceral Leishmaniasis” (J Med Chem, 2018).
# What was measured:
# [1] = tested on: Liver; test: Metabolic stability in CD-1 mouse liver microsomes assessed as parent compound remaining at 1 uM after 1 hr; format: ADME, microsome
# [2] = tested on: Liver; test: Metabolic stability in human liver microsomes assessed as parent compound remaining at 0.5 uM after 0.5 hr; format: ADME, microsome
# [3] = Metabolic stability in hamster liver microsomes assessed as parent compound remaining at 0.5 uM after 0.5 hr; format: ADME, microsome; details: read-out: Stability
# [4] = tested on: Liver; test: Metabolic stability in CD-1 mouse liver microsomes assessed as parent compound remaining at 0.5 uM after 0.5 hr; format: ADME, microsome
# [5] = Metabolic stability in hamster liver microsomes assessed as parent compound remaining at 1 uM after 1 hr; format: ADME, microsome; details: read-out: Stability
# [6] = tested on: Liver; test: Metabolic stability in human liver microsomes assessed as parent compound remaining at 1 uM after 1 hr; format: ADME, microsome
# [7] = AUClast in Swiss albino mouse at 25 mg/kg, po after 24 to 48 hrs by LC-MS/MS analysis; format: ADME, organism-based; details: in vivo
# [8] = Volume of distribution at steady state in Swiss albino mouse at 1 mg/kg, iv by LC-MS/MS analysis; format: ADME, organism-based; details: in vivo, read-out: Vdss
# Summary of the method: (§1)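 Male Swiss albino mice given 1 mg/kg iv in 20% NMP/40% PEG-400 in 100 mM citrate buffer pH 3. Plasma sampled at 0.083, 0.25, 0.5, 1, 2, 4, 6, 8, 10, 24 and 48 h. Levels measured by LC–MS/MS; noncompartmental PK parameters.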
# [9] = Cmax in Swiss albino mouse at 25 mg/kg, po by LC-MS/MS analysis; format: ADME, organism-based; parameters: dose 25 mg/kg, route oral; details: in vivo
# [10] = Clearance in Swiss albino mouse at 1 mg/kg, iv by LC-MS/MS analysis; format: ADME, organism-based; details: in vivo
# [11] = Initial concentration in Swiss albino mouse at 1 mg/kg, iv by LC-MS/MS analysis; format: ADME, organism-based; details: in vivo; summary of the method: as §1
# [12] = Tmax in Swiss albino mouse at 25 mg/kg, po by LC-MS/MS analysis; format: ADME, organism-based; details: in vivo
# Summary of the method: (§2)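 Male Swiss albino mice dosed orally at 25 mg/kg as a suspension in 0.5% CMC/0.08% Tween 80 in water. Plasma sampled 0.25–48 h, analysed by LC–MS/MS. F from dose-normalized AUClast against a 1 mg/kg iv dose.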
# [13] = tested on: Mus musculus; test: Oral bioavailability in Swiss albino mouse at 25 mg/kg by LC-MS/MS analysis; format: ADME, organism-based; details: in vivo; summary of the method: as §2
# [14] = Half life in Swiss albino mouse at 1 mg/kg, iv by LC-MS/MS analysis; format: ADME, organism-based; details: Swiss albino, in vivo
# [15] = AUClast in Swiss albino mouse at 1 mg/kg, iv after 24 to 48 hrs by LC-MS/MS analysis; format: ADME, organism-based; details: in vivo
# [16] = tested on: Mus musculus; test: AUClast in Swiss albino mouse at 40 mg/kg, po after 24 to 48 hrs by LC-MS/MS analysis; format: ADME, organism-based; details: in vivo
# [17] = Half life in Swiss albino mouse at 40 mg/kg, po by LC-MS/MS analysis; format: ADME, organism-based; details: in vivo
# [18] = tested on: Mus musculus; test: Tmax in Swiss albino mouse at 40 mg/kg, po by LC-MS/MS analysis; format: ADME, organism-based; details: in vivo
# [19] = Half life in golden Syrian hamster at 40 mg/kg, po by LC-MS/MS analysis; format: ADME, organism-based, Mesocricetus auratus; details: in vivo
# [20] = Half life in golden Syrian hamster at 2 mg/kg, iv by LC-MS/MS analysis; format: ADME, organism-based, Mesocricetus auratus; details: in vivo
# Summary of the method: (§3)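 Fasted female golden Syrian hamsters. IV dose was 2 mg/kg as a solution in 20% NMP and 40% PEG-400 in citrate buffer (pH 3). Oral dosing at 40–50 mg/kg used PEG-400 as vehicle. Plasma was quantified by LC–MS/MS. AUClast was taken to the last time point (24 or 48 h).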
# [21] = Cmax in golden Syrian hamster at 40 mg/kg, po by LC-MS/MS analysis; format: ADME, organism-based, Mesocricetus auratus; parameters: dose 40 mg/kg, route oral; details: in vivo; summary of the method: as §3
# [22] = Initial concentration in golden Syrian hamster at 2 mg/kg, iv by LC-MS/MS analysis; format: ADME, organism-based, Mesocricetus auratus; details: in vivo
# Summary of the method: (§4)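 Fasted female golden Syrian hamsters given 2 mg/kg iv as a solution in 20% NMP and 40% PEG-400 in citrate buffer pH 3. Plasma concentrations determined by LC–MS/MS to derive PK parameters.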
# [23] = Tmax in golden Syrian hamster at 40 mg/kg, po by LC-MS/MS analysis; format: ADME, organism-based, Mesocricetus auratus; details: in vivo
# [24] = Volume of distribution at steady state in golden Syrian hamster at 2 mg/kg, iv by LC-MS/MS analysis; format: ADME, organism-based, Mesocricetus auratus; details: in vivo, read-out: Vdss; summary of the method: as §4
# [25] = Clearance in golden Syrian hamster at 2 mg/kg, iv by LC-MS/MS analysis; format: ADME, organism-based, Mesocricetus auratus; details: in vivo
# [26] = tested on: Mus musculus; test: Cmax in Swiss albino mouse at 40 mg/kg, po by LC-MS/MS analysis; format: ADME, organism-based; parameters: dose 40 mg/kg, route oral; details: in vivo
# [27] = AUClast in golden Syrian hamster at 2 mg/kg, iv after 24 to 48 hrs by LC-MS/MS analysis; format: ADME, organism-based, Mesocricetus auratus; details: in vivo; summary of the method: as §3
# [28] = AUClast in golden Syrian hamster at 40 mg/kg, po after 24 to 48 hrs by LC-MS/MS analysis; format: ADME, organism-based, Mesocricetus auratus; details: in vivo; summary of the method: as §3
# [29] = tested on: Syrian golden hamster; test: Oral bioavailability in golden Syrian hamster at 40 mg/kg by LC-MS/MS analysis; format: ADME, organism-based, Mesocricetus auratus; details: in vivo
Stability [1],Stability [2],"remaining at 0.5 h, 0.5 µM [3]",Stability [4],"remaining at 1 h, 1 µM [5]",Stability [6],SMILES,further results
27%,65%,57%,81%,5.8%,16%,O=[N+]([O-])c1cn2c(n1)OC[C@H](OCc1ccc(-c3ccc(OC(F)(F)F)cc3Cl)cn1)C2,–
72%,–,–,–,–,92%,CC1(C)Oc2nc([N+](=O)[O-])cn2CC1OCc1ccc(OC(F)(F)F)cc1 (stereo unspecified),–
–,68%,31%,68%,–,–,O=[N+]([O-])c1cn2c(n1)OC[C@H](OCc1cccc(-c3ccc(OC(F)(F)F)cc3)n1)C2,–
44%,–,–,–,3%,35%,O=[N+]([O-])c1cn2c(n1)OC[C@H](OCc1cccnc1-c1ccc(OC(F)(F)F)cc1)C2,–
–,–,64%,–,–,–,O=[N+]([O-])c1cn2c(n1)OCC(COc1ccc(-c3ccc(F)cc3)nc1)C2 (stereo unspecified),AUC(0-t) [7]: 12 µg·h/mL; Vd [8]: 1.8 L/kg; Cmax [9]: 0.84 µg/mL; clearance [10]: 0.312 L/h/kg; C0 [11]: 0.44 µg/mL; Tmax [12]: 8 h; F [13]: 15%; half-life [14]: 2.7 h; AUC(0-t) [15]: 3.18 µg·h/mL
40%,75%,69%,79%,10%,27%,O=[N+]([O-])c1cn2c(n1)OC[C@H](OCc1ccc(-c3ccc(OC(F)(F)F)cc3F)cn1)C2,AUClast [16]: 265 µg·h/mL; half-life [17]: 6.1 h; Tmax [18]: 3.3 h; half-life [19]: 3.9 h; half-life [20]: 3.9 h; Cmax [21]: 4.2 µg/mL; C0 [22]: 0.94 µg/mL; Tmax [23]: 2 h; Vd [24]: 4.2 L/kg; clearance [25]: 1.08 L/h/kg; Cmax [26]: 32 µg/mL; AUC(0-t) [27]: 1.89 µg·h/mL; AUC(0-t) [28]: 26.7 µg·h/mL; F [29]: 74%
–,–,61%,–,10%,27%,O=[N+]([O-])c1cn2c(n1)OC[C@H](OCc1ccc(-c3ccc(OC(F)(F)F)cc3)cn1)C2,AUClast [16]: 211 µg·h/mL; half-life [17]: 9.4 h; Tmax [18]: 4.7 h; half-life [19]: 5.8 h; half-life [20]: 6.3 h; Cmax [21]: 5.7 µg/mL; C0 [22]: 0.65 µg/mL; Vd [24]: 8.2 L/kg; clearance [25]: 1.38 L/h/kg; Cmax [26]: 16 µg/mL; AUC(0-t) [27]: 1.3 µg·h/mL; AUC(0-t) [28]: 62.7 µg·h/mL; F [29]: 100%
–,–,88%,96%,–,–,O=[N+]([O-])c1cn2c(n1)OCC(COc1ccc(-c3ccc(OC(F)(F)F)cc3)nc1)C2 (stereo unspecified),Vd [8]: 1.9 L/kg; Cmax [9]: 0.87 µg/mL; clearance [10]: 0.072 L/h/kg; C0 [11]: 0.75 µg/mL; Tmax [12]: 10 h; F [13]: 11%; half-life [14]: 20 h
56%,71%,45%,86%,11%,49%,O=[N+]([O-])c1cn2c(n1)OC[C@H](OCc1ccc(-c3ccc(OC(F)F)cc3)cn1)C2,–

# Second part, the molecule before the results:
SMILES,Stability [1],Stability [2],"remaining at 0.5 h, 0.5 µM [3]",Stability [4],"remaining at 1 h, 1 µM [5]",Stability [6],further results
O=[N+]([O-])c1cn2c(n1)OC[C@H](Oc1ccc(-c3ccc(OC(F)(F)F)cc3)nc1)C2,35%,–,–,–,–,40%,–
O=[N+]([O-])c1cn2c(n1)OC[C@H](OCc1cccc(-c3ccc(F)cc3)n1)C2,–,79%,–,68%,–,–,–
O=[N+]([O-])c1cn2c(n1)OC[C@@H](OCc1cccc(-c3ccc(F)cc3)n1)C2,–,96%,–,74%,–,–,–
O=[N+]([O-])c1cn2c(n1)OC[C@@H](OCc1cccc(-c3ccc(OC(F)(F)F)cc3)n1)C2,–,75%,31%,78%,–,–,–
O=C(N[C@H]1COc2nc([N+](=O)[O-])cn2C1)c1cccc(OC(F)(F)F)c1,–,–,–,–,59%,–,–
O=[N+]([O-])c1cn2c(n1)OC[C@@H](OCc1ccc(OC(F)(F)F)cc1)C2 [PRETOMANID],–,–,–,–,–,82%,–
